Screening data: PubChem BioAssay, Columbia University Molecular Screening Center
Insulin prom act: TRM-6 insulin promoter activation; TRM-6 cells (human fetal islet line), insulin promoter eGFP reporter, imaging; plate-scaled: unstimulated 0, stimulated control 100; activation, % at 2 µM; 130,000 tested, 0.81% active; AID 1296;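 active means activation at 2 µM above a set limit, confirmed on inspection of the cell images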;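 further: share of cells whose green reporter signal exceeds an intensity cutoff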
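Assay system: TRM-6 insulin promoter–eGFP reporter cells / Input: 1,000 cells per well / Medium: Low-glucose (5.5 mM) medium with tamoxifen / Also added: tamoxifen inducer, 0.75 µM, in seeding medium / Timing: overnight tamoxifen, then two-day compound incubation at 37 °C / Signal: automated fluorescence imaging of paraformaldehyde-fixed, Hoechst-counterstained cells, green channel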
* hit, by the source's call. This excerpt belongs to a sample that is enriched for hits.

SMILES | Insulin prom act
Cc1ccccc1CN1C(=O)CSc2ccc(C(=O)N3CCOCC3)cc21 | 8
CCc1ccc(N(C(=O)c2csnn2)C(C(=O)NC(C)(C)C)c2cccnc2)cc1 (configuration not stated) | -4
CCc1cc2c(=O)c(-c3cnn(-c4ccccc4)c3)c(C(F)(F)F)oc2c(CN(C)C)c1O | 193
Cc1ncc([N+](=O)[O-])n1CCOC(=O)Nc1ccc(Cl)c(Cl)c1 | 0
O=C(O)CC1S/C(=N/N=C/c2ccc([N+](=O)[O-])cc2)N(c2ccc(O)cc2)C1=O (configuration not stated) | -8
CCN(CC)CCOc1cccc(C(C)C)c1 | 9
O=C(N=C1c2ccccc2CN1c1ccc(F)cc1)c1ccc(Cl)nc1 | 103
CCOC(=O)/C(C#N)=C\c1ccc(CC)s1 | 3
COc1ccccc1OCC(=O)Nc1ccc(N2CCCCC2)cc1 | -9
CC(C)c1ccc(OCc2ccc(C(=O)N3CCN(c4ccccn4)CC3)cc2)cc1 | 9
O=C(/C=C/c1ccc(OC2CSC2)cc1)c1ccc(Cl)cc1 | 4
CCn1c(NC(=O)c2ccc(C)cc2)c2ccccc2nc1=O | -9
CCCn1nnc(NC(=O)COc2ccc(C3CCCCC3)cc2)n1 | -100
COc1ccc(NC(=O)CSc2nnc(-c3ccncc3)n2C)cc1 | 0
COc1ccc(N(CC(=O)N2CCN(Cc3ccc4c(c3)OCO4)CC2)S(C)(=O)=O)cc1OC | 91
COc1ccccc1NC(=O)c1ccc(NC(=O)COC(=O)CC(NC(=O)c2ccccc2Cl)c2ccccc2)cc1 (configuration not stated) | -3
O=C(CCn1cnc2ccccc2c1=O)Nc1cccc(Cl)c1 | 9
Cn1c(=S)ccc2ccccc21 | 0
CCOc1ccccc1NC(=O)C1CCN(C(=O)NCc2ccccc2)CC1 | -7
COC(=O)CCC(=O)NN1C(=O)c2ccccc2C1=O | 10
COc1ccc(S(=O)(=O)NCC(c2cccnc2)N2CCN(c3ccccc3OC)CC2)cc1C (configuration not stated) | 186*
COc1ccccc1N1CCN(C(CNC(=O)c2ccc3c(c2)OCO3)c2cccnc2)CC1 (configuration not stated) | 0
CCn1cc(C(=O)N(CCC(C)C)c2c(N)n(Cc3ccccc3)c(=O)[nH]c2=O)c(=O)c2ccc(C)nc21 | 7
Nc1ccc(OCc2ccco2)cc1 | 7
COCC(C)NC(=O)CSc1nc(-c2ccccc2)c(-c2ccccc2)o1 (configuration not stated) | -4
SMILES | Insulin prom act
CCCCN(CCCC)CCCOC(=O)c1ccc(N)cc1 | 5
Cc1[nH]c2ccc(F)cc2c1CCNC(=O)C1CCCCC1C(=O)OCC(F)(F)F (configuration not stated) | -6
COc1ccc2c(c1)c(=O)c(C(=O)c1ccccc1)cn2Cc1ccc(C)cc1 | -7
O=C(NCc1ccccc1)N1CCN(c2ccc(F)cc2)CC1 | 7
CCn1c(Cc2ccccc2)nnc1SCC(=O)Nc1ccc(N2CCOCC2)c(Cl)c1 | 377
Cc1c(NC2(C#N)CCCCC2)c(=O)n(-c2ccccc2)n1C | 7
CCC(C(=O)NCc1cccnc1)c1ccccc1 (configuration not stated) | 440*
O=C(COC(=O)C1CC2C=CC1C2)Nc1ccccc1F (configuration not stated) | -6
N#Cc1c(C(F)(F)F)cc(-c2ccccc2)nc1SCc1nc(N)nc(N2CCOCC2)n1 | 251*
Cc1nc2cc(C(F)(F)F)ccc2n1C1CCN(CC(=O)NC(C)(C)C)CC1 | 0
CC(=O)c1ccc(NC(=O)N2CCN(c3cccc(Cl)c3)CC2)cc1 | -10
O=S(=O)(NC1CCCC1)c1ccc(S(=O)(=O)N2CCN(c3ccccc3)CC2)cc1 | -4
COC(=O)Cc1ccc(NC(=O)c2cccs2)cc1 | 460*
O=C(c1ccccc1F)N1CCCC(c2ccccc2)C1 (configuration not stated) | 3
Cc1ccnc(SCC(=O)O)n1 | -3
CC(C)(C)c1nc2ccccc2[nH]1 | -80
O=C(CSc1nnc(-c2cccnc2)n1Cc1ccco1)NCc1ccc2c(c1)OCO2 | 285*
Cc1ccc(SC(C)C(=O)NCC(C)C)cc1 (configuration not stated) | 519*
Nc1ccc(Sc2nc3ccccc3[nH]2)cc1 | -10
N#Cc1ccc(N2CCN(C(=O)c3cccc(F)c3)CC2)c(F)c1 | 25
NS(=O)(=O)c1cccn1-c1ncc(C(F)(F)F)cc1Cl | -7
CC(C)CNC(=O)CSc1nc2nn(-c3ccccc3)c(=O)c-2c2n1CCCCC2 | 467*
CN(C)C(=O)COc1ccc2cc(-c3ccccc3)c(=O)oc2c1 | -27
CC(C)CNS(=O)(=O)c1ccc(CCC(=O)N2CCN(Cc3ccc4c(c3)OCO4)CC2)cc1 | 469*
Cc1ccc(SC(C)C(=O)Nc2ncn[nH]2)cc1 (configuration not stated) | 8
O=C(CSc1ncn(-c2ccccc2)n1)Nc1nccs1 | -8
